# Test results taken from ChEMBL document CHEMBL3124859, “Novel Peptidomimetic Hepatitis C Virus NS3/4A Protease Inhibitors Spanning the P2-P1' Region” (ACS Med Chem Lett, 2014).
# What was measured:
# [1] = Inhibition of Hepatitis C virus genotype 1a full length NS3/2K-NS4A protease using Ac-DED(Edans)EEAbupsi[COO]ASK(Dabcyl)-NH2 as substrate incubated for 10 mins prior to substrate addition by FRET analysis; set-up: species or system Hepatitis C virus subtype 1a
# [2] = Half life in human liver microsomes at 1 uM after 5 mins by LC/MS/MS analysis
# [3] = in vitro; details: human
# [4] = Solubility of the compound in phosphate buffered saline at pH 7.4 after 1 hr by LC-MS/MS analysis
# [5] = Apparent permeability from apical to basolateral side of human Caco2 cells at 10 uM; details: Caco-2
# [6] = molecular target: NS3 protease (Hepacivirus C, UniProt C1KIQ2, A156T); assay: Inhibition of Hepatitis C virus genotype 1a full length NS3/2K-NS4A protease A156T mutant using Ac-DED(Edans)EEAbupsi[COO]ASK(Dabcyl)-NH2 as substrate incubated for 10 mins prior to substrate addition by FRET analysis; set-up: species or system Hepatitis C virus subtype 1a
# Method in brief: (§1)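 Ki (nM ± SD) determined against each resistant NS3/4A protease variant. A vitality value was calculated for each variant as V = [Ki × (kcat/Km)]variant / [Ki × (kcat/Km)]wild-type, normalising for the effect of the substitution on catalytic efficiency.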
# [7] = Cytotoxicity against human HuH7 cells; format: cell-based, Huh-7
# [8] = molecular target: NS3 protease (Hepacivirus C, UniProt C1KIQ2, D168V); assay: Inhibition of Hepatitis C virus genotype 1a full length NS3/2K-NS4A protease D168V mutant using Ac-DED(Edans)EEAbupsi[COO]ASK(Dabcyl)-NH2 as substrate incubated for 10 mins prior to substrate addition by FRET analysis; set-up: species or system Hepatitis C virus subtype 1a; method in brief: as §1
# [9] = molecular target: NS3 protease (Hepacivirus C, UniProt C1KIQ2, R155K); assay: Inhibition of Hepatitis C virus genotype 1a full length NS3/2K-NS4A protease R155K mutant using Ac-DED(Edans)EEAbupsi[COO]ASK(Dabcyl)-NH2 as substrate incubated for 10 mins prior to substrate addition by FRET analysis; set-up: species or system Hepatitis C virus subtype 1a; method in brief: as §1
# [10] = test system: Hepatitis C virus; assay: Antiviral activity against Hepatitis C virus genotype 1b infected in human HuH7 cells by subgenomic replicon-based luciferase assay; format: functional, organism-based, Hepacivirus hominis; details: Huh-7
# Method in brief: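 Huh-7 replicon cell line carrying a subgenomic HCV genotype 1b RNA replicon with a firefly luciferase reporter; replicon inhibition read by luciferase signal and reported as EC50.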
# Sequence of NS3 protease (Hepacivirus C, UniProt C1KIQ2, A156T) (C1KIQ2 entry or part of it A156T): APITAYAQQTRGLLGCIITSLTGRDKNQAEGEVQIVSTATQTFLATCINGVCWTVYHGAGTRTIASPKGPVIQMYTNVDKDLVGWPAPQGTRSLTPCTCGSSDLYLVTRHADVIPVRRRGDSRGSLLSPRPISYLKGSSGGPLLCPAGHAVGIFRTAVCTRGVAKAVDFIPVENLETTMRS
# Sequence of NS3 protease (Hepacivirus C, UniProt C1KIQ2, D168V) (C1KIQ2 entry or part of it D168V): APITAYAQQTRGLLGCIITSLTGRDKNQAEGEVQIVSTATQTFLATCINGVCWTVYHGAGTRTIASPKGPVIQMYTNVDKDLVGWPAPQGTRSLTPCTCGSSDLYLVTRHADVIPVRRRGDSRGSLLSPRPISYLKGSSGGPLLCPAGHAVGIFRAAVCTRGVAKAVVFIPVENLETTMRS
# Sequence of NS3 protease (Hepacivirus C, UniProt C1KIQ2, R155K) (C1KIQ2 entry or part of it R155K): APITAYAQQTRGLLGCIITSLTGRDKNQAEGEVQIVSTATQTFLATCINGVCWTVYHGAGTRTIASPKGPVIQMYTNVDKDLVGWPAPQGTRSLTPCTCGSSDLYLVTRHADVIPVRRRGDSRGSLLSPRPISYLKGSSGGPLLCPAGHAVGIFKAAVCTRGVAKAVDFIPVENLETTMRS
compound,measurement,setting,value
C=Cc1cc([C@H](NC(=O)[C@@H](NC(=O)OC(C)(C)C)C(C)(C)C)C(=O)Nc2ccc(C(=O)NS(=O)(=O)c3ccc(C(F)(F)F)cc3)cc2)ccc1Oc1cc(OC)nc(-c2ccccc2)n1,Ki,[1],30 nM
CCC[C@H](NC(=O)[C@@H]1[C@H]2CCC[C@H]2CN1C(=O)[C@@H](NC(=O)[C@@H](NC(=O)c1cnccn1)C1CCCCC1)C(C)(C)C)C(=O)C(=O)NC1CC1,Ki,[1],40 nM
C=Cc1cc([C@@H](NC(=O)[C@@H](NC(=O)OC(C)(C)C)C(C)(C)C)C(=O)Nc2ccc(C(=O)NS(=O)(=O)c3ccc(C(F)(F)F)cc3)cc2)ccc1Oc1cc(OC)nc(-c2ccccc2)n1,Ki,[1],30 nM
C=Cc1cc(C(NC(=O)N2CCOCC2)C(=O)Nc2cccc(C(=O)NS(=O)(=O)c3ccc(C(F)(F)F)cc3)c2)ccc1Oc1cc(OC)nc(-c2ccccc2)n1 (configuration not stated),Ki,[1],590 nM
C=CCCCS(=O)(=O)NC(=O)c1ccccc1NC(=O)[C@@H](NC(=O)OC(C)(C)C)c1ccc(Oc2cc(OC)nc(-c3ccccc3)n2)c(C=C)c1,"half-life at 5 min, 1 µM",[2]; microsomes,0.35 h
same,Ki,[1],190 nM
same,"microsomal CLint at 5 min, 1 µM",[3]; microsomes,66 µL/min/mg
same,solubility at 1 h,[4],101 µM
same,Papp A→B at 10 µM,[5],1 ×10⁻⁶ cm/s
COc1ccc2c(O[C@@H]3C[C@H]4C(=O)N[C@]5(C(=O)O)C[C@H]5/C=C\CCCCC[C@H](NC(=O)OC5CCCC5)C(=O)N4C3)cc(-c3csc(NC(C)C)n3)nc2c1,Ki,[1],300 nM
C=Cc1cc([C@H](NC(=O)[C@@H](NC(=O)OC(C)(C)C)C(C)(C)C)C(=O)Nc2cccc(C(=O)NS(=O)(=O)c3ccc(C(F)(F)F)cc3)c2)ccc1Oc1cc(OC)nc(-c2ccccc2)n1,Ki,[6],53 nM
same,CC50,[7],≥ 50000 nM
same,"half-life at 5 min, 1 µM",[2]; liver microsomes,0.283 h
same,Ki,[1],24 nM
same,Ki,[8],110 nM
same,"microsomal CLint at 5 min, 1 µM",[3]; liver microsomes,80 µL/min/mg
same,solubility at 1 h,[4],43 µM
same,Ki,[9],210 nM
same,Papp A→B at 10 µM,[5],9.7 ×10⁻⁶ cm/s
same,EC50,[10],> 50000 nM
C=CCCCS(=O)(=O)NC(=O)c1cccc(NC(=O)[C@H](NC(=O)[C@@H](NC(=O)OC(C)(C)C)C(C)(C)C)c2ccc(Oc3cc(OC)nc(-c4ccccc4)n3)c(C=C)c2)c1,Ki,[1],100 nM
C=CCCCS(=O)(=O)NC(=O)c1ccc(NC(=O)C(NC(=O)OC(C)(C)C)c2ccc(Oc3cc(OC)nc(-c4ccccc4)n3)c(C=C)c2)cc1 (configuration not stated),Ki,[1],220 nM
C=CCCCS(=O)(=O)NC(=O)c1cccc(NC(=O)[C@@H](NC(=O)[C@@H](NC(=O)OC(C)(C)C)C(C)(C)C)c2ccc(Oc3cc(OC)nc(-c4ccccc4)n3)c(C=C)c2)c1,Ki,[1],88 nM
C=Cc1cc(C(NC(=O)c2cccnc2)C(=O)Nc2cccc(C(=O)NS(=O)(=O)c3ccc(C(F)(F)F)cc3)c2)ccc1Oc1cc(OC)nc(-c2ccccc2)n1 (configuration not stated),Ki,[1],240 nM
C=CCCCS(=O)(=O)NC(=O)c1cccc(NC(=O)C(NC(=O)OC(C)(C)C)c2ccc(Oc3cc(OC)nc(-c4ccccc4)n3)c(C=C)c2)c1 (configuration not stated),Ki,[1],210 nM
C=Cc1cc(C(NC(=O)OC(C)(C)C)C(=O)Nc2ccccc2C(=O)NS(=O)(=O)c2ccc(C(F)(F)F)cc2)ccc1Oc1cc(OC)nc(-c2ccccc2)n1 (configuration not stated),"half-life at 5 min, 1 µM",[2]; microsomes,1.47 h
same,Ki,[1],240 nM
same,"microsomal CLint at 5 min, 1 µM",[3]; microsomes,16 µL/min/mg
same,solubility at 1 h,[4],5 µM
same,Papp A→B at 10 µM,[5],4 ×10⁻⁶ cm/s
C=CCCCS(=O)(=O)NC(=O)c1ccccc1NC(=O)[C@H](NC(=O)[C@@H](NC(=O)OC(C)(C)C)C(C)(C)C)c1ccc(Oc2cc(OC)nc(-c3ccccc3)n2)c(C=C)c1,Ki,[1],33 nM
C=Cc1cc(C(NC(=O)OC2CCCC2)C(=O)Nc2ccc(C(=O)NS(=O)(=O)c3ccc(C(F)(F)F)cc3)cc2)ccc1Oc1cc(OC)nc(-c2ccccc2)n1 (configuration not stated),Ki,[1],55 nM
C=Cc1cc(C(NC(=O)OC2CCCC2)C(=O)Nc2cccc(C(=O)NS(=O)(=O)c3ccc(C(F)(F)F)cc3)c2)ccc1Oc1cc(OC)nc(-c2ccccc2)n1 (configuration not stated),Ki,[1],72 nM
C=CCCCS(=O)(=O)NC(=O)c1ccccc1NC(=O)C(NC(=O)[C@@H](NC(=O)OC(C)(C)C)C(C)(C)C)c1ccc(Oc2cc(OC)nc(-c3ccccc3)n2)c(C=C)c1 (mixture of isomers),CC50,[7],≥ 50000 nM
same,EC50,[10],12500 nM
C=Cc1cc([C@H](NC(=O)[C@@H](NC(=O)OC(C)(C)C)C(C)(C)C)C(=O)Nc2ccccc2C(=O)NS(=O)(=O)c2ccc(C(F)(F)F)cc2)ccc1Oc1cc(OC)nc(-c2ccccc2)n1,Ki,[1],45 nM
C=CCCCS(=O)(=O)NC(=O)c1ccc(NC(=O)[C@@H](NC(=O)[C@@H](NC(=O)OC(C)(C)C)C(C)(C)C)c2ccc(Oc3cc(OC)nc(-c4ccccc4)n3)c(C=C)c2)cc1,Ki,[1],96 nM
C=Cc1cc(C(NC(C)=O)C(=O)Nc2cccc(C(=O)NS(=O)(=O)c3ccc(C(F)(F)F)cc3)c2)ccc1Oc1cc(OC)nc(-c2ccccc2)n1 (configuration not stated),Ki,[1],700 nM
C=CCCCS(=O)(=O)NC(=O)c1ccc(NC(=O)[C@H](NC(=O)[C@@H](NC(=O)OC(C)(C)C)C(C)(C)C)c2ccc(Oc3cc(OC)nc(-c4ccccc4)n3)c(C=C)c2)cc1,Ki,[1],110 nM
C=Cc1cc(C(N)C(=O)Nc2cccc(C(=O)NS(=O)(=O)c3ccc(C(F)(F)F)cc3)c2)ccc1Oc1cc(OC)nc(-c2ccccc2)n1 (configuration not stated),Ki,[1],1200 nM
C=CCCCS(=O)(=O)NC(=O)c1ccccc1NC(=O)[C@@H](NC(=O)[C@@H](NC(=O)OC(C)(C)C)C(C)(C)C)c1ccc(Oc2cc(OC)nc(-c3ccccc3)n2)c(C=C)c1,Ki,[1],26 nM
C=CCCCS(=O)(=O)NC(=O)c1cccc(NC(=O)C(NC(=O)OC2CCCC2)c2ccc(Oc3cc(OC)nc(-c4ccccc4)n3)c(C=C)c2)c1 (configuration not stated),Ki,[1],130 nM
C=Cc1cc(C(NC(=O)OC(C)(C)C)C(=O)Nc2cccc(C(=O)NS(=O)(=O)c3ccc(C(F)(F)F)cc3)c2)ccc1Oc1cc(OC)nc(-c2ccccc2)n1 (configuration not stated),Ki,[6],110 nM
same,CC50,[7],≥ 50000 nM
same,"half-life at 5 min, 1 µM",[2]; liver microsomes,1.95 h
same,Ki,[1],58 nM
same,Ki,[8],180 nM
same,"microsomal CLint at 5 min, 1 µM",[3]; liver microsomes,12 µL/min/mg
same,Ki,[9],580 nM
same,Papp A→B at 10 µM,[5],1 ×10⁻⁶ cm/s
same,EC50,[10],27500 nM
C=Cc1cc(C(NC(=O)OC(C)(C)C)C(=O)Nc2ccc(C(=O)NS(=O)(=O)c3ccc(C(F)(F)F)cc3)cc2)ccc1Oc1cc(OC)nc(-c2ccccc2)n1 (configuration not stated),"half-life at 5 min, 1 µM",[2]; liver microsomes,0.917 h
same,Ki,[1],46 nM
same,"microsomal CLint at 5 min, 1 µM",[3]; liver microsomes,25 µL/min/mg
C=Cc1cc(C(NC(=O)NC(C)(C)C)C(=O)Nc2cccc(C(=O)NS(=O)(=O)c3ccc(C(F)(F)F)cc3)c2)ccc1Oc1cc(OC)nc(-c2ccccc2)n1 (configuration not stated),"half-life at 5 min, 1 µM",[2]; liver microsomes,3.23 h
same,Ki,[1],140 nM
same,"microsomal CLint at 5 min, 1 µM",[3]; liver microsomes,7 µL/min/mg
